Three molecules from ChEMBL document CHEMBL2086322, “"True" antiandrogens-selective non-ligand-binding pocket disruptors of androgen receptor-coactivator interactions: novel tools for prostate cancer” (J Med Chem, 2012) can be followed below.

One may read the inhibition as the relative decrease from the control value, in per cent.

The source made the active and inactive calls. The calls are words filed in the database; no cut-off is given here.

Series [1] deals with T1, Androgen receptor (Homo sapiens) (UniProt P10275).
T1 sequence (whole entry): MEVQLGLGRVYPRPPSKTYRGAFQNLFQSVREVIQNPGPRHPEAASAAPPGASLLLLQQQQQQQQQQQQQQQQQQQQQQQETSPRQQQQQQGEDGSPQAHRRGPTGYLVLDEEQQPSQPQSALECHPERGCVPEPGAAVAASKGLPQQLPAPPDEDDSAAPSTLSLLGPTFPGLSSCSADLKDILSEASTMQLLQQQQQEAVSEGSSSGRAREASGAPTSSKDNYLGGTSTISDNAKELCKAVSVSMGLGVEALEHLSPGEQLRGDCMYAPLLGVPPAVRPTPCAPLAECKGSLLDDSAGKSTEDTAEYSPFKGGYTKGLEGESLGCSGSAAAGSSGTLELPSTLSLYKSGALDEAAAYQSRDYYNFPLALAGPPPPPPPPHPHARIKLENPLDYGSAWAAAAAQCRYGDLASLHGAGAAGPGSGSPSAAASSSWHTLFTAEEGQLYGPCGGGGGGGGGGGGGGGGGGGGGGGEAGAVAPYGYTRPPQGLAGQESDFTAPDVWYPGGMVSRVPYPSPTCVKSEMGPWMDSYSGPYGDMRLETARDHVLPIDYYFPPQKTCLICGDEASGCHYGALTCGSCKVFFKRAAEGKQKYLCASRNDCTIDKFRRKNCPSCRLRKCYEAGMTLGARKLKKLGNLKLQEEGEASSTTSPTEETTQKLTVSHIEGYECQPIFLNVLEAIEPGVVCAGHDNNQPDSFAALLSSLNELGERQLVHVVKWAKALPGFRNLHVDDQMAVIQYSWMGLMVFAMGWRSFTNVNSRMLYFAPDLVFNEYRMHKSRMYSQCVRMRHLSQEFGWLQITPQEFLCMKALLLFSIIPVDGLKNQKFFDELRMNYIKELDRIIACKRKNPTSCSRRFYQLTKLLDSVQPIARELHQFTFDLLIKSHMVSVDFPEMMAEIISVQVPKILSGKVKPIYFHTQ
The series can be described thus: Displacement of fluormone from AR LBD after 4 hrs by fluorescence polarization assay. As to conditions: concentration not given here. (Polarisation of emitted light reports the rotation of a fluorescent probe.)

The target in series [2] is T2, Progesterone receptor (Homo sapiens) (UniProt P06401).
T2 sequence (whole entry): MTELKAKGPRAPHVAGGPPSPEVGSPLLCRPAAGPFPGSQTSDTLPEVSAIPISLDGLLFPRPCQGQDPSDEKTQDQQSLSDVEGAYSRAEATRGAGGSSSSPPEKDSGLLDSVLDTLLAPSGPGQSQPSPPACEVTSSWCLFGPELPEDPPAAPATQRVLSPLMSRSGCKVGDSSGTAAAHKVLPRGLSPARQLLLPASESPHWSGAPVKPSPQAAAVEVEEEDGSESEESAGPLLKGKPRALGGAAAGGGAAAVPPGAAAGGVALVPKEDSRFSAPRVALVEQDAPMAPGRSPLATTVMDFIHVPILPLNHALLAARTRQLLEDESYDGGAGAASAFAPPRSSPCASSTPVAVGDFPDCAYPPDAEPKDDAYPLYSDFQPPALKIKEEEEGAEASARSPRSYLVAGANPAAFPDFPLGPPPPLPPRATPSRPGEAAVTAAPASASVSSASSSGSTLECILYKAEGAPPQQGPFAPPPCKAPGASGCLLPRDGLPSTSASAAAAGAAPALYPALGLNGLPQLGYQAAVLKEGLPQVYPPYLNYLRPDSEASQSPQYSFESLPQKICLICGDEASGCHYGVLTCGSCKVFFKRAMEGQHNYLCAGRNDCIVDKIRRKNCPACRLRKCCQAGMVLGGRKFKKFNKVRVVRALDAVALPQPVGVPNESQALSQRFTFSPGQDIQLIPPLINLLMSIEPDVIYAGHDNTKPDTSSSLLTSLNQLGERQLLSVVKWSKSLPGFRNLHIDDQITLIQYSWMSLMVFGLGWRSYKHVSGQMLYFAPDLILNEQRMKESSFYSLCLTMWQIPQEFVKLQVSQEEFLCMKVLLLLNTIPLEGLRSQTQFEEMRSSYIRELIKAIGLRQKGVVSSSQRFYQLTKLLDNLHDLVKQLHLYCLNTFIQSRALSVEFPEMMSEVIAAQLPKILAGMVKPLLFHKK
The series can be described thus: Antagonist activity at PR assessed as inhibition of progesterone-induced fluorescent labelled SRC1-4 recruitment at 100 uM after 2 to 4 hrs by TR-FRET assay. It counts as functional. Put shortly:
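TR-FRET coactivator recruitment with PR ligand-binding domain, fluorescent SRC1-4 peptide and Tb anti-GST antibody, with progesterone at its EC80. Compounds were tested from 100 to 1 μM at 1% DMSO final in coregulator buffer with 5 mM DTT. […] Two independent experiments, each in triplicate; IC50 from variable-slope fit.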
For orientation: In TR-FRET formats the signal depends on donor and acceptor labels being close together.

The next series concerns PC-3. The series can be described thus: Cytotoxicity against androgen independent human PC3 cells assessed as cell viability at 50 uM after 24 hrs by alamar blue assay. It counts as functional. As to conditions: for viability at 50 µM: PC-3, 24 h, read-out: Activity. On the technique in general: The colour change of resazurin is a common sign of viable cells or microbes.

For series [3], the system named is LNCaP. Description: Cytotoxicity against androgen dependent human LNCAP cells assessed as cell viability at 50 uM after 24 hrs by alamar blue assay. It counts as functional. As to conditions: read-out: Activity.
The nature of series [4]: Cytotoxicity against human PWR-1E cells assessed as cell viability at 50 uM after 24 hrs by alamar blue assay. It counts as cell-based. As to conditions: read-out: Activity.
The test system of series [5] is LNCaP. Description: Antiproliferative activity against androgen dependent human LNCAP cells assessed as reduction of DHT-induced cell count after 5 days by alamar blue assay. It counts as functional, cell-based. In short, it runs like this:
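LNCaP cells deprived of steroids for 48 h in phenol red-free RPMI with 10% charcoal-stripped FBS, then seeded at 2 × 10^4 cells/mL. Treated 5 days with compound (10 and 20 μM) with or without 0.1 nM DHT, 0.1% DMSO final. Medium and treatments renewed every second day after PBS washes. Growth read by AlamarBlue; two experiments, n = 6.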

Series [6] addresses T1, Androgen receptor (Homo sapiens). Description: Antagonist activity at androgen receptor in androgen dependent human LNCAP cells assessed reduction of DHT-induced PSA expression after 2 hrs by ELISA. It counts as functional, cell-based.
For series [7] the target is unchanged. The series can be described thus: Antagonist activity at androgen receptor in androgen dependent human LNCAP cells assessed reduction of CPA-induced PSA expression after 2 hrs by ELISA. It counts as functional, cell-based.
Series [8] deals with CWR22R. Description: Antiproliferative activity against human 22Rv1 cells assessed effect on DHT-induced PSA expression after 2 hrs by ELISA. It counts as functional, cell-based.
Series [9] deals with CWR22R. Description: Antiproliferative activity against human 22Rv1 cells assessed reduction of CPA-induced PSA expression after 2 hrs by ELISA. It counts as functional, cell-based.
For series [10], the target named is T1, Androgen receptor (Homo sapiens). The series can be described thus: Agonist activity at androgen receptor in human LNCAP cells assessed effect on CPA-induced PSA expression after 2 hrs by ELISA. It counts as functional, cell-based.
Series [11] has the same target. Description: Partial agonist activity at androgen receptor in human LNCAP cells assessed effect on CPA-induced PSA expression after 2 hrs by ELISA. It counts as functional, cell-based.
For series [12] the target is unchanged. The series can be described thus: Antagonist activity at androgen receptor in androgen dependent human LNCAP cells assessed reduction of CPA-induced PSA expression at 10 uM after 2 hrs by ELISA. It counts as functional, cell-based.

For the molecule `COc1cc(/C=N/NC(=O)c2cc3c(ccc4ccccc43)o2)cc(OC)c1O`, the results for the inhibition in [1] and in series [2] were 0% and 30%, respectively. Also, the viability at 50 µM with PC-3 and in the series with LNCaP [3] was 80% each time. For the same molecule, the viability at 24 h, 50 µM in [4] was found to be 80%. Moreover, the Activity result (in the series on LNCaP [5]; in [6]; in series [7]) was “Dose-dependent effect” throughout. Moreover, the result in the series on CWR22R [8] was inactive. The result (in the series with CWR22R [9]; in series [10]; in [11]; in [12]) was Active.

As to `CC(=O)O[C@]1(C(C)=O)CC[C@H]2[C@@H]3C=C(Cl)C4=CC(=O)[C@@H]5C[C@@H]5[C@]4(C)[C@H]3CC[C@@]21C`, in the series with PC-3, the result was Active.

For `O=C(N/N=C/c1cc(Br)ccc1O)c1cc2ccccc2cc1O`, the inhibition in [1] worked out at 0%; in series [2], 50%. In addition, the viability at 50 µM with PC-3 and in the series with LNCaP [3] was 50% in each case. The viability at 24 h, 50 µM in series [4] is 50%.
